Data reported in PubChem BioAssay AID449757 (Broad Institute, 2010).
Active and inactive are the calls of the source.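 The calls were made as follows: active = compounds whose fitted caspase activation midpoint falls no more than tenfold above the top tested dose; inconclusive = flat fit with activity between 30 and 70 percent, or failed fit; inactive = the rest.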

Test system: MEF Flag-A1-IRES-BIM, caspase-Glo luminescence, 3 h
Experiment: caspase activation in A1/BIM-primed MEFs, dose response, A1 (Bcl2A1) inhibitor project, cell-based, alternate construct, luminescence (AID 449757)
Summary of the method: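 material = Flag-A1-IRES-BIM-primed MEF cells | quantity = 2500 cells/well | buffer or medium = RPMI-1640 growth medium with 10% FBS | doses = 100 nL compound added per well by pin transfer | incubation = 3-h compound at 37 °C, 30-min cooling, 1-h reagent at RT | detection = CaspaseGlo luminescence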

Q: For `COc1ccccc1-c1cc(C(F)(F)F)nc(S(=O)(=O)CCCC(=O)N2CCOCC2)n1`, which AC50 is on record?
A: 8.31 µM

Q: For `CCc1nnc(NC(=O)CSc2nc(-c3ccccc3)cc(-c3ccc(F)cc3)c2C#N)s1`, which AC50 is on record?
A: 33.1 µM

Q: How did the AC50 turn out when `Cc1cc(C)cc(Cn2ncc(Cl)c(Cl)c2=O)c1` was run?
A: > 35 µM (inactive)

Q: `Cc1ccc(NC(=O)CSc2nc3nc(C)c(Br)cc3[nH]2)cc1F` was tested. Which AC50 did it give?
A: > 35 µM (inactive)

Q: For `Cc1nn(Cc2c(Cl)cccc2Cl)c(C)c1NC(=O)c1cn(-c2ccccc2)nc1-c1ccccc1`, which AC50 is on record?
A: 19.2 µM

Q: For `COc1cc(NC(=O)c2ccccc2)c(OC)cc1NC(=O)Cc1ccc(Br)cc1`, which AC50 is on record?
A: > 35 µM (inactive)

Q: Which AC50 does the source give for `C/C1=C\[C@@H](C)C/C=C/[C@H]2[C@@H]3O[C@]3(C)[C@@H](C)[C@H]3[C@H](Cc4c[nH]c5ccccc45)NC(=O)[C@]32C(=O)/C=C/C(=O)[C@@H]1O` here?
A: 9.84 µM

Q: `COc1ccc(-c2nc(NC(=O)c3n[nH]c(=O)c4ccccc34)sc2C)cc1` was tested. Which AC50 did it give?
A: > 35 µM (inactive)

Q: For `NS(=O)(=O)c1ccc(N/N=C2/CCCCC2C2CCCCC2)c([N+](=O)[O-])c1` (stereo not given), which AC50 is on record?
A: 32.3 µM

Q: With `CC(C)(C)c1ccc2c(c1)OC(C(=O)N/N=C\c1ccc[nH]1)CO2` (stereo not given) as the compound, how does the AC50 read?
A: > 35 µM (inactive)

Q: With `O=C(COc1ccc(/C=N/NC(=O)c2cc3ccccc3o2)cc1Br)Nc1ccccc1` as the compound, how does the AC50 read?
A: 25.3 µM

Q: How did the AC50 turn out when `Cc1ccc(C2(c3ccc(C)cc3)CC2C(=O)Nc2ccc([N+](=O)[O-])cc2O)cc1` (stereo not given) was run?
A: > 35 µM (inactive)

Q: `Cn1cc([N+](=O)[O-])c(C(=O)Nc2cc(Oc3ccccc3)cc([N+](=O)[O-])c2)n1` was tested. Which AC50 did it give?
A: 19.5 µM

Q: Which AC50 does the source give for `CC1CC(C)CN(C(=O)c2ccc(-c3ccc([N+](=O)[O-])cc3)o2)C1` (stereo not given) here?
A: > 35 µM (inactive)

Q: `Cc1ccc(C)c(NC(=S)NC(NC(=O)Cc2cccc3ccccc23)C(Cl)(Cl)Cl)c1` (stereo not given) was tested. Which AC50 did it give?
A: 13.2 µM

Q: Which AC50 does the source give for `CC(=O)OC(C)(C)/C=C/C(=O)C(C)(O)C1[C@H](O)C[C@@]2(C)C3CC=C4C(CC[C@@H](O)C4(C)C)[C@]3(CO)C(=O)C[C@]12C` (stereo not given in full) here?
A: > 35 µM (inactive)

Q: Which AC50 does the source give for `CCc1ccccc1NC(=O)C(CC)Sc1nc2cc3c(cc2c(=O)n1Cc1ccco1)OCO3` (stereo not given) here?
A: > 35 µM (inactive)

Q: `COc1ccc(C2Nc3ccc4ccccc4c3-c3c2c(=O)oc2ccccc32)cc1` (stereo not given) was tested. Which AC50 did it give?
A: 14.9 µM

Q: With `Cc1cccc(C)c1NC(=O)CSc1nc(C)c(CC(=O)c2ccc(Br)cc2)c(C)c1C#N` as the compound, how does the AC50 read?
A: 28.8 µM

Q: With `COc1ccc2c(c1)CCc1c(C(=O)Nc3cc(C)n(Cc4ccc(Cl)cc4)n3)noc1-2` as the compound, how does the AC50 read?
A: 21.9 µM

Q: For `Cc1cc(C)cc(NC(=O)/C(C#N)=C/c2cn(CC(=O)NCc3ccco3)c3ccccc23)c1`, which AC50 is on record?
A: 8.5 µM

Q: For `CC1=NNC(=O)/C1=C\c1cn(-c2ccccc2)nc1-c1ccccc1`, which AC50 is on record?
A: 10.4 µM

Q: How did the AC50 turn out when `C#CC(=O)N(c1cc(OC)ccc1OC)C(C(=O)NC1CCCC1)c1cccs1` (stereo not given) was run?
A: > 35 µM (inactive)

Q: Which AC50 does the source give for `O=C(COc1ccc(/C=N/NC(=O)c2cc3ccccc3o2)cc1Cl)Nc1ccccc1` here?
A: 9.15 µM

Q: Which AC50 does the source give for `COc1ccc(C=C2C=C(C(C)(C)C)C(=O)C(C(C)(C)C)=C2)cc1OC` here?
A: 3.49 µM

Q: `CC(=O)[C@]1(O)Cc2c(O)c3c(c(O)c2[C@@H](O[C@H]2C[C@H](N)[C@H](O)[C@H](C)O2)C1)C(=O)c1ccccc1C3=O` was tested. Which AC50 did it give?
A: > 35 µM (inactive)

Q: `N#CC(C#N)=C1C=CC=CN1/C(=C\c1ccccc1Cl)C(=O)c1ccccc1` was tested. Which AC50 did it give?
A: 3.43 µM

Q: How did the AC50 turn out when `CN(c1ccccc1)c1ccc(/C=C/[N+](=O)[O-])cc1` was run?
A: 10.2 µM

Q: Which AC50 does the source give for `COC(=O)Cc1csc(/N=C/c2c(O)n(-c3cccc(C(F)(F)F)c3)c(=O)c3ccccc23)n1` here?
A: 18.1 µM

Q: Which AC50 does the source give for `Oc1[nH]c2ccc(Br)cc2c1N=NC(=S)Nc1ccc(F)cc1` here?
A: > 35 µM (inactive)

Q: How did the AC50 turn out when `O=C1/C(=C/c2ccc(N3CCOCC3)o2)SC(=Nc2ccccc2)N1CCc1c[nH]c2ccccc12` was run?
A: > 35 µM (inactive)

Q: `CCC1CCCCN1S(=O)(=O)c1ccc(NC(=O)c2nc(S(C)(=O)=O)ncc2Cl)cc1` (stereo not given) was tested. Which AC50 did it give?
A: 3.73 µM

Q: How did the AC50 turn out when `COc1cc2c(-c3ccccc3)c(C)oc2cc1/C=N/NC(N)=S` was run?
A: > 35 µM (inactive)

Q: Which AC50 does the source give for `CC[C@H]1CN2CCc3cc(OC)c(OC)cc3[C@@H]2C[C@@H]1C[C@H]1NCCc2cc(OC)c(OC)cc21` here?
A: > 35 µM (inactive)

Q: `CCOCCCNC(=O)c1ccc2c(c1)N=C(CC)c1cc(Br)ccc1S2` was tested. Which AC50 did it give?
A: > 35 µM (inactive)
